Measured values collected from several papers.
Each line is one published result; the experiments were not run side by side.
rep main protease: Replicase polyprotein 1ab, main protease (rep, Severe acute respiratory syndrome coronavirus 2, UniProt P0DTD1)

SMILES | target | observed | action | technique | concentration | endpoint | result
Cn1cc2c(n1)c(=O)n(Cc1ccc(F)cc1)c1nn(Cc3ccccc3)c(=O)n21 | rep main protease | enzyme activity | inhibitor | – | 20 µM | inhibition | 14.9%
CS(=O)(=O)CCNCc1ccc(-c2ccc3ncnc(Nc4ccc(OCc5cccc(F)c5)c(Cl)c4)c3c2)o1 | rep main protease | enzyme activity | inhibitor | FRET | 100 µM | activity vs control | 100%
Cc1ccc2nc(Cl)c(C=Nc3cc(Br)ccn3)cc2c1 | rep main protease | thermal stability | – | – | 100 µM | ΔTm | 8 to 12 °C
CC(C)C[C@H](NC(=O)OCc1ccccc1)C(=O)N[C@@H](CC(C)C)C(=O)N[C@@H](CC1CCNC1=O)C(=O)C(=O)NC1CC1 (stereo partly shown) | rep main protease | enzyme activity | inhibitor | – | – | kinact/KI | 90500 M⁻¹ s⁻¹
O=C(Nc1ccccc1)Nn1cnnc1 | rep main protease | enzyme activity | inhibitor | – | 20 µM | inhibition | -7.8%
CC(C)(C)NC(=O)[C@@H]1CN(Cc2cccnc2)CCN1C[C@@H](O)C[C@@H](Cc1ccccc1)C(=O)N[C@H]1c2ccccc2C[C@H]1O | rep main protease | enzyme activity | inhibitor | FRET | 100 µM | activity vs control | 100%
CCN(C[C@H]1O[C@@H](n2cnc3c(N)ncnc32)[C@H](O)[C@@H]1O)S(=O)(=O)c1ccc(OC)c(C#N)c1 | Replicase polyprotein 1ab, methyltransferase (rep, Severe acute respiratory syndrome coronavirus 2, UniProt P0DTD1) | enzyme activity | inhibitor | – | 5 µM | remaining activity | 0.1%
CC(C)[C@H](NC(=O)OC(C)(C)C)C(=O)N1C[C@@H]2CCC[C@@H]2[C@H]1C(=O)N[C@H](C=O)C[C@@H]1CCNC1=O | rep main protease | thermal stability | – | – | 40 µM | ΔTm | 11 °C
C=C1CC[C@@H]2[C@](C)(CO)[C@H](O)CC[C@@]2(C)[C@@H]1C/C=C1/C(=O)OC[C@H]1O | rep main protease | enzyme activity | inhibitor | – | 20 µM | remaining activity | 96%
Clc1nc2ccccc2cc1/C=N\c1ccc(Br)nc1 | rep main protease | thermal stability | – | – | 100 µM | ΔTm | 8 to 12 °C
